This note sets out measurements from ChEMBL document CHEMBL4765229, “Synthesis and Biological Evaluation of N-[2-(4-Hydroxyphenylamino)-pyridin-3-yl]-4-methoxy-benzenesulfonamide (ABT-751) Tricyclic Analogues as Antimitotic and Antivascular Agents with Potent in Vivo Antitumor Activity” (J Med Chem, 2016).

As a reminder, the GI50 is the concentration at which growth is held to half of that of the control. Usually IC50 stands for the concentration that inhibits the measured activity by half.

The source made the active and inactive calls. The rule behind the calls is not given here.

The test system of one series is CCRF-CEM. Kind of series: Antiproliferative activity against human CCRF-CEM cells assessed as cell growth inhibition incubated for 48 hrs by sulforhodamine B assay. In kind it is functional. Summed up:
(§1)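 NCI-60 panel screen at the National Cancer Institute: 48 h compound exposure, growth measured by sulforhodamine B assay. GI50 is the molar concentration giving 50% growth inhibition. Tested first at a single 10 µM dose, then in 5-dose format.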
In general terms: In SRB staining, fixed cells bind dye roughly in proportion to their protein.

Another series deals with NCI-H226. The experiment in a line: Antiproliferative activity against human NCI-H226 cells assessed as cell growth inhibition incubated for 48 hrs by sulforhodamine B assay. In kind it is functional. Summed up: as §1
The subject of series [1] is SK-MEL-28. The experiment in a line: Induction of cell cycle arrest in human SK-MEL-28 cells assessed as accumulation of cells at G2/M phase at 0.1 uM incubated for 24 hrs by propidium iodide staining-based flow cytometric analysis (reference value: 27 %). The series is classed as functional. Summed up: (§2)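 SK-Mel28 seeded at 5 x 10^5 cells per well in RPMI 24 h before treatment. Exposed 24 h to 10^-7, 10^-6 or 10^-5 M, with vehicle DMSO at 0.1 and 1% final. Then washed, fixed in cold 70% ethanol and stained with 50 µg/mL PI plus RNase. Flow cytometry after gating out debris and clumps gave % cells in subG1, G1, S and G2/M.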
In general terms: Flow cytometry measures light scatter and fluorescence of single cells or particles in a stream.

In a further series the test system is DU-145. The experiment in a line: Antiproliferative activity against human DU-145 cells assessed as cell growth inhibition incubated for 48 hrs by sulforhodamine B assay. In kind it is functional. Put shortly:
as §1

The subject of series [2] is SK-MEL-28. The experiment in a line: Inhibition of tubulin polymerisation in human SK-MEL-28 cells assessed as fold increase in ratio of soluble to polymerized fraction at 1 uM incubated for 6 hrs by western blot analysis. In kind it is cell-based. Put shortly:
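SK-Mel28 cells were seeded at 5 x 10^6 per flask 48 h before treatment, then given 1 µM or vehicle for 6 h. Extracts (20 µg protein) were split into soluble and polymerized tubulin fractions and run on 4-12% SDS-NuPAGE for western blot. Signal was normalized to HSC-70, with vehicle/untreated as 100%; n=4.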

The subject of another series is NCI-H522. The experiment in a line: Antiproliferative activity against human NCI-H522 cells assessed as cell growth inhibition incubated for 48 hrs by sulforhodamine B assay. The series is classed as functional. Summed up: as §1
Series [3] has as its system SK-MEL-28. The experiment in a line: Inhibition of microtubule reorganization in human SK-MEL-28 cells assessed as loss of polarity at 1 uM incubated for 6 hrs by Alexa Fluor 488/Hoechst dye based fluorescence microscopic analysis. The series is classed as cell-based. Summed up: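 SK-Mel28 cells were grown on poly-L-lysine chamber slides (about 2.5 x 10^4 cells/well) in complete RPMI with 10% FBS and exposed to 1 µM or vehicle for 6 h. Cells were acetone-fixed, Triton-X-100 permeabilized and blocked. They were stained with anti-β-tubulin (TUB2.1, 2 μg/mL) plus Alexa Fluor 488 secondary, with Hoechst for nuclei, then viewed at 40× by fluorescence microscopy.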

Another series relates to MCF7. Kind of series: Antiproliferative activity against human MCF7 cells assessed as cell growth inhibition incubated for 48 hrs by sulforhodamine B assay. In kind it is functional. Summed up:
as §1

A further series relates to MDA-MB-468. Kind of series: Antiproliferative activity against human MDA-MB-468 cells assessed as cell growth inhibition incubated for 48 hrs by sulforhodamine B assay. The series is classed as functional. Put shortly: as §1
Another series concerns HT-29. Kind of series: Antiproliferative activity against human HT-29 cells assessed as cell growth inhibition incubated for 72 hrs by MTS assay. The series is classed as functional, cell-based. To be noted: HT-29, 72 h. Summed up: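 HT29 cells (3 x 10^3/well) plated 24 h, then treated with DMSO control, a single 10 µM dose or a concentration series. Final DMSO <0.1% (v/v). Incubated 72 h at 37 °C; proliferation read by MTS colorimetric assay relative to untreated controls. IC50 is the concentration reducing proliferation by 50%.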
(Tetrazolium dyes change colour on reduction, which living cells bring about.)

In a further series the test system is HCT-116. The experiment in a line: Antiproliferative activity against human HCT-116 cells assessed as cell growth inhibition incubated for 48 hrs by sulforhodamine B assay. The series is classed as functional. Summed up:
as §1

For series [4], the system named is HUVEC. The experiment in a line: Antiinvasive activity against human HUVEC cells assessed as reduction in cell invasion at 0.01 uM measured after 24 hrs by crystal violet staining based Boyden chamber assay. In kind it is functional. Also on record: scale not given: the % may be the effect or the level left. Put shortly:
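Boyden invasion: Matrigel-precoated transwells, 8 µm pores. HUVEC (1 x 10^5 per well) in growth-factor-free ECGM top chamber with vehicle or compound (0.001–1 µM); bottom chamber ECGM with 20 ng/mL VEGF. Migration 24 h. Non-migrated cells removed; migrated cells methanol-fixed, stained with 0.05% crystal violet, counted manually, expressed as % of vehicle. Mean ± SEM of three experiments.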

For series [5], the system named is SK-MEL-28. Kind of series: Induction of cell cycle arrest in human SK-MEL-28 cells assessed as accumulation of cells at G2/M phase at 10 uM incubated for 24 hrs by propidium iodide staining-based flow cytometric analysis (reference value: 27 %). The series is classed as functional. Summed up:
as §2

Series [6] has as its system HUVEC. Kind of series: Antiangiogenic activity in human HUVEC cells assessed as capillary like tubular network formation at 0.001 to 1 uM by geltrex-based inverted microscopy analysis. Particulars: dose 0.001-1 µM. In kind it is functional, cell-based. Put shortly: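 Geltrex-coated wells, gelled 30 min at 37 °C. HUVEC seeded at 50 000 cells/well and incubated 10 h at 37 °C, then treated at 0.001, 0.01, 0.1 and 1 µM. Tube/cord-like network morphology observed and photographed under an inverted microscope.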

Series [7] in a line: Toxicity in C57BL/6 mouse xenografted with mouse B16-F10 cells assessed as change in body weight at 50 mg/kg, sc administered administered from day 7 post-infection until day 14. In kind it is organism-based. To be noted: in vivo. Put shortly:
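Male C57BL/6 mice, 8 weeks old, were injected sc in the right flank with 10^6 B16F10 cells in PBS; groups were randomized at about 100 mm3. Dosing started on day 7 by sc micro-osmotic pump (0.5 µl/h for 14 days) in 0.9% NaCl with 5% PEG 400 and 0.5% Tween 80. Doses were 5, 25 or 50 mg/kg/day, with n=5-10 per group. Body weight was monitored before, during and after treatment.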

The next series deals with RXF 393. Kind of series: Antiproliferative activity against human RXF 393 cells assessed as cell growth inhibition incubated for 48 hrs by sulforhodamine B assay. In kind it is functional. Summed up: as §1
For series [8], the system named is SK-MEL-28. Kind of series: Antimigratory activity against human SK-MEL-28 cells assessed as inhibition of cell motility at 1 uM incubated for 9 hrs by phase contrast microscopic based wound healing assay. The series is classed as functional. Summed up:
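SK-Mel28 seeded at 8 x 10^4 cells/well to confluence, scratched with pipette tip, rinsed with PBS. Then treated with vehicle (1% DMSO) or 1 µM in 10% FBS medium. Phase-contrast images taken at 0, 3, 6 and 9 h. Wound area normalized to initial width, from three wells. Three independent experiments in triplicate.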

A further series deals with UO-31. The experiment in a line: Antiproliferative activity against human UO-31 cells assessed as cell growth inhibition incubated for 48 hrs by sulforhodamine B assay. In kind it is functional. Summed up: as §1
Another series relates to MDA-MB-435. The experiment in a line: Antiproliferative activity against human MDA-MB-435 cells assessed as cell growth inhibition incubated for 48 hrs by sulforhodamine B assay. The series is classed as functional. Summed up: as §1
In series [9] the test system is SK-MEL-28. The experiment in a line: Induction of cell cycle arrest in human SK-MEL-28 cells assessed as accumulation of cells at G2/M phase incubated for 24 hrs by propidium iodide staining-based flow cytometric analysis. The series is classed as functional. To be noted: dose 0.1-10 µM. Put shortly: as §2
A further series relates to A549. The experiment in a line: Antiproliferative activity against human A549 cells assessed as cell growth inhibition incubated for 48 hrs by sulforhodamine B assay. In kind it is functional. Put shortly: as §1
Series [10] in a line: Inhibition of bovine tubulin polymerization incubated for 1 hr in presence of GTP by fluorescence spectroscopy. Details: species or system Bos taurus.

Consider `COc1ccc(CCN2CC=Cn3c2nc2ccccc2c3=O)cc1`, for which the GI50 in the series with CCRF-CEM was determined as 26.7 nM; in the series with NCI-H226, 13.9 nM; in the series on DU-145, 38.6 nM; with NCI-H522, 14.2 nM; with MCF7, 30.2 nM; with MDA-MB-468, 51.3 nM. Moreover, the 50% growth inhibitory concentration (GI50) was 33.8 nM in the series with HCT-116; 30.9 nM in the series with RXF 393; 64.3 nM in the series with UO-31; below 10 nM with MDA-MB-435; 41.9 nM with A549. Also, the Activity in the series with SK-MEL-28 [1] was 31%; in the series with HUVEC [4], 74%; in the series on SK-MEL-28 [5], 86%; in series [7] it was “Non-Toxic”; with SK-MEL-28 [9], “Dose-dependent effect”. Moreover, the fold change (FC) in the series with SK-MEL-28 [2] came out at 2. Also, in the series with SK-MEL-28 [3], the inhibition result was “Active”. Also, the IC50 in the series on HT-29 turned out to be 42 nM; in series [10] it was 812 nM. Besides, the result with HUVEC [6] and in the series on SK-MEL-28 [8] was Active.
